Screens: PubChem, several laboratories
The list is not random: actives were taken first. Their share in the collection is about 1.6%.
eIF4E 4G PPI: eIF4E–eIF4G protein interaction inhibitors, primary screen, biochemical, uHTS, TR-FRET, eIF4GI fragment; Eukaryotic translation initiation factor 4E (Mus musculus) + Eukaryotic translation …; TR-FRET eIF4E-eIF4GI(517-606) binding, 2 h; inhibition, % at 21.7 µM; 220,000 tested, 0.37% active; AID 782, 2007;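 also: 0% = full FRET control wells and 100% = background wells lacking eIF4GI fragment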
NCF1 inh: p47phox/p22phox peptide binding inhibitors, primary screen, biochemical, uHTS, NADPH oxidase regulatory subunit | Neutrophil cytosol factor 1 (Homo sapiens), P14598 | 220,000 tested, 0.53% active | fluorescence polarization, 2 h | inhibition, % at 24.7 µM;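 also: 0% = p47phox with labelled peptide and 100% = labelled peptide alone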
Tb MetRS inh: T. brucei MetRS inhibitors, primary screen, biochemical, luminescence; purified T. brucei MetRS, ATP depletion, Kinase-Glo luminescence; 360,000 tested, 0.4% active; inhibition, % at 11.9 µM;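 active = inhibition above a per-plate cutoff of the control wells' mean inhibition plus 3 SD, cut at about 5.5% in these data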;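 also: 0% = DMSO wells median and 100% = median of wells with control inhibitor compound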
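Material – parasite MetRS enzyme · Medium – HEPES-MgCl2-KCl buffer plus DTT, spermine, BSA, pyrophosphatase · Reagent – ATP, methionine and E. coli bulk tRNA substrates · Times – 15 min enzyme-compound preincubation, 2 h reaction, 10 min detection, 25 °C · Measured by – luminescence of leftover ATP · Evaluation – percent inhibition relative to median high and low control wells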
14-3-3 Bad inh: inhibitors of 14-3-3 zeta/Bad binding, primary screen, biochemical, TR-FRET, bovine 14-3-3 zeta. TR-FRET 14-3-3zeta/Dy647-pBad peptide displacement, 1 h. inhibition, % at 21.7 µM. 220,000 tested, 0.71% active. AID 781, 2007;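 active = inhibition above about 70%, limit read from the data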;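 also: 0% = full 14-3-3 plus peptide FRET controls and 100% = background without 14-3-3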
Target sequence (P63103 whole entry, looked up): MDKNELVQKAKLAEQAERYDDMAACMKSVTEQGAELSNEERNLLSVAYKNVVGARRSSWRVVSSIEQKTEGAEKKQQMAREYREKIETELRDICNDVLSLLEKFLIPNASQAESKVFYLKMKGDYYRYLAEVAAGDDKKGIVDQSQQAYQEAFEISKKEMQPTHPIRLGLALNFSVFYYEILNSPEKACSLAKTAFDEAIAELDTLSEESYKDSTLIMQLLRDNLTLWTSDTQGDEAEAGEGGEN
SUMO HTRF inh: inhibitors of in vitro SUMOylation cascade, primary screen, biochemical, HTRF, uHTS. HTRF SUMOylation assay, SAE1/SAE2 + UBC9. 290,000 tested, 0.36% active. inhibition, % at 35 µM. SUMO-conjugating enzyme UBC9 (Homo sapiens), P63279; in the data active = inhibition above about 50%, passing the limit was not always enough
Target sequence (P63279 whole entry, looked up): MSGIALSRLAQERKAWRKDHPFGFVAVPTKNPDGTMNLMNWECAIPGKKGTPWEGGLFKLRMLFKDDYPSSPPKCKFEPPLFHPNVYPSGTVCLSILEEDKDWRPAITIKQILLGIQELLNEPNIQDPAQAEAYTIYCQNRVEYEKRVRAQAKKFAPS
p97 ATPase inh: inhibitors of human p97 ATPase, primary screen, biochemical; Transitional endoplasmic reticulum ATPase (Homo sapiens), P55072; recombinant p97 ATPase, Kinase-Glo ATP luminescence, 3 h; inhibition, % at 8 µM; 220,000 tested, 0.42% active; AID 1481, 2009; in the data active = inhibition above about 15%;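 also: 0% = DMSO vehicle and 100% = wells lacking enzyme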
p97 inh conf: p97 ATPase inhibitors, retest, confirmation, biochemical; shares compounds with p97 ATPase inh; recombinant p97 ATPase, Kinase-Glo ATP luminescence; inhibition, % at 8 µM; 760 tested, 44% active; AID 1517, 2009;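 active = percent inhibition of p97 ATPase above a set limit, the primary screen's mean plus 3 SD, cut at about 15% in these data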;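 also: 0% = DMSO wells and 100% = wells lacking p97 protein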
The depositor's hits bear a star.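 The calls were made as follows, unless noted: active = inhibition above about 30% (limit read from the data); inactive = the rest.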

Screening Cc1ccc(C(O)(C(=O)OC(C)C)C(O)c2ccc(F)cc2)cc1 (stereo not drawn) returned Tb MetRS inh -1.
`Cc1cc(/C=C2\C(=O)NC(=O)N(Cc3ccco3)C2=O)c(C)n1-c1ccc(O)cc1` gave eIF4E 4G PPI 8, NCF1 inh -45, Tb MetRS inh 0, 14-3-3 Bad inh 3, SUMO HTRF inh 62* and p97 ATPase inh 6.
`Cc1ccc(-n2c(O)c(/C=N/Nc3ccccc3)c(=O)[nH]c2=O)cc1C` gave eIF4E 4G PPI 0, NCF1 inh 40*, 14-3-3 Bad inh -11, SUMO HTRF inh 25 and p97 ATPase inh 3.
O=C1NC(=O)N(Cc2ccco2)C(=O)/C1=C/C=C/c1ccco1 was read as eIF4E 4G PPI 7, NCF1 inh -7, Tb MetRS inh 0, 14-3-3 Bad inh 27, SUMO HTRF inh 73*, p97 ATPase inh 31* and p97 inh conf 12.
For Cc1ccc(CN2Cc3ccc(Br)cc3-n3nncc3C2)cc1 the results were Tb MetRS inh 0.
`CN(C)c1ccc(/C=C2\C(=O)NC(=O)N(Cc3ccc(F)cc3)C2=O)cc1` gave eIF4E 4G PPI 0, NCF1 inh 97*, Tb MetRS inh 0, 14-3-3 Bad inh 8, SUMO HTRF inh 10 and p97 ATPase inh 5.
Screening CCC(C(=O)Nc1ccc(Cl)cc1)N1CCCC1=O (stereo not drawn) returned Tb MetRS inh 0.
`CCN1CCN(Cc2cc(Br)cc(Br)c2O)CC1` gave eIF4E 4G PPI 1, NCF1 inh 5, Tb MetRS inh 0, 14-3-3 Bad inh 78*, SUMO HTRF inh -6 and p97 ATPase inh -3.
For COCCNC(=O)c1c(NC(=O)c2ccc(Br)o2)n(Cc2ccccc2)c2nc3ccccc3nc12 the results were eIF4E 4G PPI 12, NCF1 inh -15, Tb MetRS inh 0, 14-3-3 Bad inh -3, SUMO HTRF inh 99* and p97 ATPase inh 8.
`COCCOC(=O)c1c(N)n(Cc2ccc(OC)cc2)c2nc3ccccc3nc12` gave eIF4E 4G PPI 6, NCF1 inh -9, Tb MetRS inh 1, 14-3-3 Bad inh -13, SUMO HTRF inh 21 and p97 ATPase inh 13.
C[C@]12CC[C@H]3[C@@H](CCC4=CC(=O)CC[C@@H]43)[C@@H]1CC[C@@H]2O was read as Tb MetRS inh 0.
`O=C(O)CC1OCC=C2CN3CCC45C6=CC(=O)C(=O)C([N+](=O)[O-])=C6NC4C1C2CC35` (stereo not drawn) gave eIF4E 4G PPI 0, NCF1 inh -4, Tb MetRS inh 1, 14-3-3 Bad inh 9, SUMO HTRF inh 100*, p97 ATPase inh 38* and p97 inh conf 37*.
For CCCCCn1c(NC(=O)c2ccco2)c(C(=O)OCC)c2nc3ccccc3nc21 the results were eIF4E 4G PPI 4, NCF1 inh -20, Tb MetRS inh 2, 14-3-3 Bad inh 7, SUMO HTRF inh 101* and p97 ATPase inh 1.
For C[C@H]1CCC[C@H](O)CCCCCc2cc(O)cc(O)c2C(=O)O1 the results were eIF4E 4G PPI 3, NCF1 inh 7, Tb MetRS inh 1, 14-3-3 Bad inh -2, SUMO HTRF inh 5 and p97 ATPase inh 7.
`CC(=O)N1N=C2C3CCN(CC3)C2C1c1ccc(C)cc1` (stereo not drawn) gave eIF4E 4G PPI -2, NCF1 inh -3, Tb MetRS inh 0, 14-3-3 Bad inh 6, SUMO HTRF inh -10 and p97 ATPase inh 1.
For C=C1[C@@H](C)[C@H]2[C@H](Cc3ccccc3)NC(=O)[C@]23OC(=O)/C=C/[C@H](O)CCC[C@@H](C)C/C=C/[C@H]3[C@@H]1O the results were eIF4E 4G PPI 7, NCF1 inh 31*, Tb MetRS inh 0, 14-3-3 Bad inh 2, SUMO HTRF inh 12 and p97 ATPase inh 1.
Screening CCOC(=O)c1cc2ccccc2n1C1CCN(Cc2ccccc2)CC1 returned Tb MetRS inh -1.
For Fc1cccc(-c2ccc3c(c2)CN(c2cccc(Cl)c2)Cc2cnnn2-3)c1 the results were Tb MetRS inh -1.
`CC(=O)N1N=C2C3CCN(CC3)C2C1c1cccc2ccccc12` (stereo not drawn) gave eIF4E 4G PPI 7, NCF1 inh -1, Tb MetRS inh -1, 14-3-3 Bad inh -7, SUMO HTRF inh -2, p97 ATPase inh 16* and p97 inh conf 11.
For COc1cc2cc(C(=O)N3CC(COS(C)(=O)=O)c4ccc(O)cc43)[nH]c2c(OC)c1OC (stereo not drawn) the results were Tb MetRS inh 0.
Screening Cc1c(CCC(=O)N2C[C@H]3C[C@@H](C2)c2cccc(=O)n2C3)c(=O)oc2c(C)c(O)ccc12 returned Tb MetRS inh 0.
For C=CCN1C(=O)/C(=C/c2ccc3c(c2)CCCN3CCC)C(=O)NC1=S the results were eIF4E 4G PPI 6, NCF1 inh 43*, Tb MetRS inh 0, 14-3-3 Bad inh 8, SUMO HTRF inh 15 and p97 ATPase inh 4.
CC1CCC[C@H](O)CCCCCc2cc(O)cc(O)c2C(=O)O1 (stereo partly drawn) was read as eIF4E 4G PPI 2, NCF1 inh -10, Tb MetRS inh 0, 14-3-3 Bad inh 7, SUMO HTRF inh 14, p97 ATPase inh 17* and p97 inh conf 25*.
`Clc1cccc(CN2CCCCC2c2cccnc2)c1` (stereo not drawn) gave Tb MetRS inh -1, SUMO HTRF inh 18 and p97 ATPase inh 2.
`N#Cc1cn(C2OC(CO)C(O)C2O)c2ncnc(N)c12` (stereo not drawn) gave Tb MetRS inh 0.
